Measured values: ChEMBL document CHEMBL5724801, “EUbOPEN Chemogenomics Library - Multiplex” (2024)
Several values for one entry are separate records, joined by “and”; a condition that tells them apart may be missing. Equal entries are not always repeated.

Test system: U2OS
Assay: Multiplex assay against U2OS
Format: toxicity, cell-based
Settings: human
Procedure, shortened: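 With compound added, live cells were imaged on a CQ1 microscope at 37°C and 5% CO2; staining with Hoechst33342, BioTracker Green Microtubule Cytoskeleton Dye, MitoTracker Red and Annexin V Alexa Fluor 680 had been done at seeding. The CellPathfinder machine-learning gating scheme split cells into Hoechst high-intensity objects or normal cells, normal cells into healthy, pyknosed or fragmented nuclei, and pyknosed cells into mitotic or apoptotic. The tubulin, mitochondrial-mass and membrane-permeability phenotypes are per cents of healthy-nucleus cells.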

[1] = 12 h, 1 µM, compound concentration 1 uM
[2] = 12 h, 10 µM, compound concentration 10 uM
[3] = 24 h, 1 µM, compound concentration 1 uM
[4] = 24 h, 10 µM, compound concentration 10 uM
[5] = 48 h, 1 µM, compound concentration 1 uM
[6] = 48 h, 10 µM, compound concentration 10 uM

Structure (SMILES): Cc1cc(C)c(NC(=O)C2CC3CCC2C3)c(C)c1 (centres undefined)
- Population Apoptotic (%) [1]: 35.29%
- Population Fragmented Nuclei (%) [1]: 2.08% and 2.72%
- Population Healthy Nuclei (%) [1]: 89.09% and 88.04%
- Population Hoechst High Intensity Objects (%) [1]: 0%
- Population Membrane Permeable-Phenotype (%) [1]: 1.75% and 1.23%
- Population Mitochondria Different-Phenotype (%) [1]: 0.29% and 4.94%
- Population Mitotic Cells (%) [1]: 64.71%
- Population Normal (%) [1]: 100%
- Population Pyknosed Nuclei (%) [1]: 8.83% and 9.24%
- Population Tubulin-Different-Phenotype (%) [1]: 2.04% and 0%
- Total Cell Count [1]: 385 and 184
- Population Apoptotic (%) [2]: 50% and 36%
- Population Fragmented Nuclei (%) [2]: 2.53% and 4.4%
- Population Healthy Nuclei (%) [2]: 88.71% and 79.87%
- Population Hoechst High Intensity Objects (%) [2]: 0%
- Population Membrane Permeable-Phenotype (%) [2]: 1.56% and 2.36%
- Population Mitochondria Different-Phenotype (%) [2]: 0.26% and 8.66%
- Population Mitotic Cells (%) [2]: 50% and 64%
- Population Normal (%) [2]: 100%
- Population Pyknosed Nuclei (%) [2]: 8.76% and 15.72%
- Population Tubulin-Different-Phenotype (%) [2]: 0.52% and 1.57%
- Total Cell Count [2]: 434 and 159
- Population Apoptotic (%) [3]: 42.86% and 36%
- Population Fragmented Nuclei (%) [3]: 2.11% and 1.27%
- Population Healthy Nuclei (%) [3]: 84.48% and 88.19%
- Population Hoechst High Intensity Objects (%) [3]: 0.19% and 0%
- Population Membrane Permeable-Phenotype (%) [3]: 1.36% and 1.91%
- Population Mitochondria Different-Phenotype (%) [3]: 0.23% and 2.39%
- Population Mitotic Cells (%) [3]: 57.14% and 64%
- Population Normal (%) [3]: 99.81% and 100%
- Population Pyknosed Nuclei (%) [3]: 13.41% and 10.55%
- Population Tubulin-Different-Phenotype (%) [3]: 0.91% and 0%
- Total Cell Count [3]: 523 and 237
- Population Apoptotic (%) [4]: 34.38% and 46.43%
- Population Fragmented Nuclei (%) [4]: 2.9% and 2.49%
- Population Healthy Nuclei (%) [4]: 86.2% and 83.58%
- Population Hoechst High Intensity Objects (%) [4]: 0.17% and 0%
- Population Membrane Permeable-Phenotype (%) [4]: 1.19%
- Population Mitochondria Different-Phenotype (%) [4]: 0.4% and 3.57%
- Population Mitotic Cells (%) [4]: 65.62% and 53.57%
- Population Normal (%) [4]: 99.83% and 100%
- Population Pyknosed Nuclei (%) [4]: 10.9% and 13.93%
- Population Tubulin-Different-Phenotype (%) [4]: 0.79% and 2.38%
- Total Cell Count [4]: 588 and 201
- Population Apoptotic (%) [5]: 45% and 48.57%
- Population Fragmented Nuclei (%) [5]: 2.82% and 2%
- Population Healthy Nuclei (%) [5]: 88.83% and 89.25%
- Population Hoechst High Intensity Objects (%) [5]: 0%
- Population Membrane Permeable-Phenotype (%) [5]: 2% and 1.96%
- Population Mitochondria Different-Phenotype (%) [5]: 0.12% and 3.08%
- Population Mitotic Cells (%) [5]: 55% and 51.43%
- Population Normal (%) [5]: 100%
- Population Pyknosed Nuclei (%) [5]: 8.35% and 8.75%
- Population Tubulin-Different-Phenotype (%) [5]: 1.53% and 0.28%
- Total Cell Count [5]: 958 and 400
- Population Apoptotic (%) [6]: 38.02% and 53.12%
- Population Fragmented Nuclei (%) [6]: 3.32% and 3.75%
- Population Healthy Nuclei (%) [6]: 86.1% and 87.03%
- Population Hoechst High Intensity Objects (%) [6]: 0%
- Population Membrane Permeable-Phenotype (%) [6]: 1.52% and 2.32%
- Population Mitochondria Different-Phenotype (%) [6]: 0.1% and 3.97%
- Population Mitotic Cells (%) [6]: 61.98% and 46.88%
- Population Normal (%) [6]: 100%
- Population Pyknosed Nuclei (%) [6]: 10.58% and 9.22%
- Population Tubulin-Different-Phenotype (%) [6]: 1.22% and 1.99%

Structure (SMILES): Cc1[nH]nc2ccc(-c3cncc(OCC(N)Cc4c[nH]c5ccccc45)c3)cc12 (centres undefined)
- Population Apoptotic (%) [1]: 44.72% and 48.45%
- Population Fragmented Nuclei (%) [1]: 8.59% and 11.33%
- Population Healthy Nuclei (%) [1]: 46.81% and 24%
- Population Hoechst High Intensity Objects (%) [1]: 0%
- Population Membrane Permeable-Phenotype (%) [1]: 2.37% and 0%
- Population Mitotic Cells (%) [1]: 55.28% and 51.55%
- Population Normal (%) [1]: 100%
- Population Pyknosed Nuclei (%) [1]: 44.6% and 64.67%
- Population Tubulin-Different-Phenotype (%) [1]: 4.73% and 0%
- Total Cell Count [1]: 361 and 150
- Population Apoptotic (%) [2]: 65.77% and 68.92%
- Population Fragmented Nuclei (%) [2]: 11.37% and 8.4%
- Population Healthy Nuclei (%) [2]: 2.49% and 6.87%
- Population Hoechst High Intensity Objects (%) [2]: 0%
- Population Membrane Permeable-Phenotype (%) [2]: 0% and 22.22%
- Population Mitochondria Different-Phenotype (%) [2]: 35.71% and 55.56%
- Population Mitotic Cells (%) [2]: 34.23% and 31.08%
- Population Normal (%) [2]: 100%
- Population Pyknosed Nuclei (%) [2]: 86.15% and 84.73%
- Population Tubulin-Different-Phenotype (%) [2]: 42.86% and 33.33%
- Total Cell Count [2]: 563 and 262
- Population Apoptotic (%) [3]: 64.71% and 80.2%
- Population Fragmented Nuclei (%) [3]: 9.73% and 13.51%
- Population Healthy Nuclei (%) [3]: 38.6% and 18.24%
- Population Hoechst High Intensity Objects (%) [3]: 0%
- Population Membrane Permeable-Phenotype (%) [3]: 3.15% and 3.7%
- Population Mitotic Cells (%) [3]: 35.29% and 19.8%
- Population Normal (%) [3]: 100%
- Population Pyknosed Nuclei (%) [3]: 51.67% and 68.24%
- Population Tubulin-Different-Phenotype (%) [3]: 2.36% and 7.41%
- Total Cell Count [3]: 329 and 148
- Population Apoptotic (%) [4]: 93.93% and 93.15%
- Population Fragmented Nuclei (%) [4]: 7.63% and 5.95%
- Population Healthy Nuclei (%) [4]: 4.33% and 7.14%
- Population Hoechst High Intensity Objects (%) [4]: 0%
- Population Mitochondria Different-Phenotype (%) [4]: 17.65% and 50%
- Population Mitotic Cells (%) [4]: 6.07% and 6.85%
- Population Normal (%) [4]: 100%
- Population Pyknosed Nuclei (%) [4]: 88.04% and 86.9%
- Population Tubulin-Different-Phenotype (%) [4]: 35.29% and 16.67%
- Total Cell Count [4]: 393 and 168
- Population Apoptotic (%) [5]: 73.68% and 85.57%
- Population Fragmented Nuclei (%) [5]: 8.46% and 13.19%
- Population Healthy Nuclei (%) [5]: 34.14% and 19.44%
- Population Hoechst High Intensity Objects (%) [5]: 0%
- Population Mitochondria Different-Phenotype (%) [5]: 1.77% and 10.71%
- Population Mitotic Cells (%) [5]: 26.32% and 14.43%
- Population Normal (%) [5]: 100%
- Population Pyknosed Nuclei (%) [5]: 57.4% and 67.36%
- Population Tubulin-Different-Phenotype (%) [5]: 5.31% and 0%
- Total Cell Count [5]: 331 and 144
- Population Apoptotic (%) [6]: 96.14% and 98.84%
- Population Fragmented Nuclei (%) [6]: 9.73% and 10.67%
- Population Healthy Nuclei (%) [6]: 29.2% and 32%
- Population Hoechst High Intensity Objects (%) [6]: 0%
- Population Membrane Permeable-Phenotype (%) [6]: 12.12% and 29.17%
- Population Mitochondria Different-Phenotype (%) [6]: 23.23% and 35.42%
- Population Mitotic Cells (%) [6]: 3.86% and 1.16%
- Population Normal (%) [6]: 100%
- Population Pyknosed Nuclei (%) [6]: 61.06% and 57.33%
- Population Tubulin-Different-Phenotype (%) [6]: 14.14% and 16.67%
- Total Cell Count [6]: 339 and 150

Structure (SMILES): Cn1ncnc1COc1nn2c(-c3cc(F)ccc3F)nnc2cc1C(C)(C)C
- Population Apoptotic (%) [1]: 55.26% and 53.85%
- Population Fragmented Nuclei (%) [1]: 0.89% and 4.24%
- Population Healthy Nuclei (%) [1]: 90.6% and 80%
- Population Hoechst High Intensity Objects (%) [1]: 0%
- Population Mitochondria Different-Phenotype (%) [1]: 0% and 7.58%
- Population Mitotic Cells (%) [1]: 44.74% and 46.15%
- Population Normal (%) [1]: 100%
- Population Pyknosed Nuclei (%) [1]: 8.5% and 15.76%
- Population Tubulin-Different-Phenotype (%) [1]: 1.23% and 0.76%
- Total Cell Count [1]: 447 and 165
- Population Apoptotic (%) [2]: 36.84% and 41.18%
- Population Fragmented Nuclei (%) [2]: 1.2% and 0.65%
- Population Healthy Nuclei (%) [2]: 87.43% and 88.24%
- Population Hoechst High Intensity Objects (%) [2]: 0%
- Population Mitotic Cells (%) [2]: 63.16% and 58.82%
- Population Normal (%) [2]: 100%
- Population Pyknosed Nuclei (%) [2]: 11.38% and 11.11%
- Population Tubulin-Different-Phenotype (%) [2]: 1.71% and 1.48%
- Total Cell Count [2]: 334 and 153
- Population Apoptotic (%) [3]: 33.9% and 52.63%
- Population Fragmented Nuclei (%) [3]: 0.96% and 3.02%
- Population Healthy Nuclei (%) [3]: 89.63% and 77.89%
- Population Hoechst High Intensity Objects (%) [3]: 0%
- Population Mitochondria Different-Phenotype (%) [3]: 0% and 7.74%
- Population Mitotic Cells (%) [3]: 66.1% and 47.37%
- Population Normal (%) [3]: 100%
- Population Pyknosed Nuclei (%) [3]: 9.41% and 19.1%
- Population Tubulin-Different-Phenotype (%) [3]: 0.53% and 0.65%
- Population Apoptotic (%) [4]: 30.77% and 47.83%
- Population Fragmented Nuclei (%) [4]: 1.81% and 3.66%
- Population Healthy Nuclei (%) [4]: 86.39% and 84.29%
- Population Hoechst High Intensity Objects (%) [4]: 0% and 0.52%
- Population Mitochondria Different-Phenotype (%) [4]: 0% and 3.73%
- Population Mitotic Cells (%) [4]: 69.23% and 52.17%
- Population Normal (%) [4]: 100% and 99.48%
- Population Pyknosed Nuclei (%) [4]: 11.79% and 12.04%
- Population Tubulin-Different-Phenotype (%) [4]: 2.62% and 1.24%
- Total Cell Count [4]: 441 and 192
- Population Apoptotic (%) [5]: 43.96% and 63.41%
- Population Fragmented Nuclei (%) [5]: 3.06% and 2.48%
- Population Healthy Nuclei (%) [5]: 88.51% and 84.83%
- Population Hoechst High Intensity Objects (%) [5]: 0% and 0.31%
- Population Mitochondria Different-Phenotype (%) [5]: 0% and 6.93%
- Population Mitotic Cells (%) [5]: 56.04% and 36.59%
- Population Normal (%) [5]: 100% and 99.69%
- Population Pyknosed Nuclei (%) [5]: 8.43% and 12.69%
- Population Tubulin-Different-Phenotype (%) [5]: 1.05% and 0.73%
- Population Apoptotic (%) [6]: 56.04% and 51.22%
- Population Fragmented Nuclei (%) [6]: 2.31% and 1.96%
- Population Healthy Nuclei (%) [6]: 87.15% and 84.64%
- Population Hoechst High Intensity Objects (%) [6]: 0%
- Population Mitochondria Different-Phenotype (%) [6]: 0.13% and 5.41%
- Population Mitotic Cells (%) [6]: 43.96% and 48.78%
- Population Normal (%) [6]: 100%
- Population Pyknosed Nuclei (%) [6]: 10.53% and 13.4%
- Population Tubulin-Different-Phenotype (%) [6]: 1.86% and 1.54%
- Total Cell Count [6]: 864 and 306
